An excerpt weighted towards active compounds, which were near 1.8% of everything screened.
CHRM5 agonist = agonists of human muscarinic M5 receptor (CHRM5). P08912. CHO-K1 hM5 cells, Fluo-8 calcium fluorescence; 0% DMSO wells, 100% maximal acetylcholine response. activation, % at 3 µM. 0.19% of 360,000 active;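 active = activation above the run's mean over test compounds plus 3 SD, cut at about 23% in these data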;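 also: signal is peak over basal fluorescence ratio across the kinetic read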
M5 PAM = positive allosteric modulators of human muscarinic M5 receptor; P08912; CHO-K1 hM5, Fluo-8 calcium, ACh EC20 PAM; 0% = ACh EC20, 100% = ACh EC100; activation, % at 3 µM; 0.3% of 360,000 active; AID 624038;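 active = activation above the run cutoff, the mean activation of all test compounds plus 3 SD, cut at about 18% in these data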
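Assay system: CHO-K1 hM5 cells. Also added: acetylcholine at EC20 concentration, added after compound. Dosing: 3 µM, single dose. Times: compound preincubation 140 s before EC20 acetylcholine addition. Signal: Fluo-8 calcium fluorescence. Measure: % activation relative to EC20 and EC100 ACh responses. Repeats: singlicate, one well per test compound.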
CHRM4 agonist = agonists of human muscarinic M4 receptor (CHRM4); activation, % at 3 µM; CHO-K1 hM4/Gqi5, Fluo-8 calcium fluorescence; vehicle 0%, full acetylcholine response 100%; 0.14% of 360,000 active;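 active = activation above the run mean over all test wells plus 3 SD, cut at about 32% in these data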;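 also: peak over basal fluorescence ratio per well then scaled between controls; 0% = DMSO wells and 100% = acetylcholine at EC100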
Target sequence (P08173 whole entry, looked up): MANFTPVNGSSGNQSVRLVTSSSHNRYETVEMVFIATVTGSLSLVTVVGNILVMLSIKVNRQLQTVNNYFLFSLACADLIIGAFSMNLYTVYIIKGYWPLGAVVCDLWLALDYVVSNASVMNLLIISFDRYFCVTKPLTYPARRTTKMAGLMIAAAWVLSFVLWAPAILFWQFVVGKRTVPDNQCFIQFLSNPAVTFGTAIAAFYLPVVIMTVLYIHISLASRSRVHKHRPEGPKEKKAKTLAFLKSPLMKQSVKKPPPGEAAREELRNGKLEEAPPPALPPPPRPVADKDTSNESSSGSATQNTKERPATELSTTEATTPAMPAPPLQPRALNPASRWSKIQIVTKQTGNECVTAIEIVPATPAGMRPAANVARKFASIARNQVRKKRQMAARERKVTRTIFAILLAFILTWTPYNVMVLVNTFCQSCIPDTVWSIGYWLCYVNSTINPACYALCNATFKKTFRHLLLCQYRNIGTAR
CHRM5 antagonist = CHRM5 antagonism in calcium assay | AID 624040 | P08912 | 0.59% of 360,000 active | CHO-hM5 cells, Fluo-8 calcium fluorescence, ACh EC80 | inhibition, % at 3 µM;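 active = inhibition above a per-plate cutoff, the mean of that plate's test compounds plus 3 SD, cut at about 27% in these data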;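 also: 0% = acetylcholine EC80 with DMSO and 100% = DMSO without agonist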
CHRM4 antagonist = blocks acetylcholine activation of human M4 receptor; CHO-hM4 cells, ACh EC80, Fluo-8 calcium fluorescence; inhibition, % at 3 µM; P08173; 0.73% of 360,000 active;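 active = inhibition above its plate's cutoff, the mean inhibition of sample wells plus 3 SD, cut at about 27% in these data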;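 also: 0% = acetylcholine EC80 with DMSO and 100% = DMSO without agonist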
M4 PAM = positive allosteric modulators of human muscarinic M4 receptor. P08173. CHO-K1 hM4/Gqi5, Fluo-8 calcium fluorescence, ACh EC20; 0% = ACh EC20, 100% = maximal ACh. 0.4% of 360,000 active. activation, % at 3 µM. AID 624126;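 active = activation above its plate's cutoff, the mean activation of sample wells plus 3 SD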
Active calls of the source: *.

SMILES	CHRM5 agonist	M5 PAM	CHRM4 agonist	CHRM5 antagonist	CHRM4 antagonist	M4 PAM
COc1ccc(NC(=O)NNS(=O)(=O)c2ccc(OC)c(OC)c2)c(OC)c1	-0.9	18.2*	1.9	-25.1	-8.5	7.3
CCOc1cc(-c2nc3ccccc3s2)ccc1O	-6.3	-13.0	-1.3	8.0	31.4*	-24.6
Cc1cc(/C=C2\NC(=O)NC2=O)c(C)n1-c1cccnc1	-0.9	2.4	0.1	-4.5	-7.5	5.3
CSc1cccc(NC(=S)N(CCN(C)C)C(C)c2ccncc2)c1 (configuration not stated)	1.6	-0.2	3.9	7.5	6.7	3.3
COc1cc(NCC2COc3c(ccc(OC)c3OC)C2=O)c([N+](=O)[O-])cc1OC (configuration not stated)	2.4	-10.5	9.6	6.7	-11.9	-2.5
O=C(Cn1c(=O)sc2ccccc21)Nc1ccc(O)cc1	-1.1	6.5	2.2	-12.2	-14.5	24.1*
Cc1ccc(NC(=O)CSc2ncnc3ccccc23)cc1S(=O)(=O)N1CCCCC1	2.6	-18.3	14.2	29.8*	6.9	-16.2
Cn1c(Cc2ccccc2)nnc1SCc1nc2ccccc2c(=O)[nH]1	-0.2	6.6	1.9	-9.0	-9.5	5.0
CCOc1ccc(NC(=O)/C(C#N)=C\c2ccc(N3CCCC3)c(C)c2)cc1	40.3*	-13.6	9.4	49.7*	11.3	-1.9
CC(=O)Nc1nc(-c2ccc([N+](=O)[O-])cc2)cs1	-1.3	-6.1	0.8	-10.3	-4.6	0.8
Cc1ccc(C)c(NCCCCCCCC(=O)O)c1	2.7	3.7	0.6	-3.4	-1.8	-1.9
O=C(c1cccs1)N1C[C@@H](n2cc(C3CC3)nn2)[C@H](O)C[C@@H]1c1ccc(Cl)cc1	1.5	-1.7	0.5	5.7	4.5	0.0
Cc1ccccc1OCCC(=O)OCC(=O)c1c(N)n(CC(C)C)c(=O)n(C)c1=O	4.8	-14.2	23.0	34.5*	16.9	-15.3
O=C(NC1CCCCC1)C(c1cccc2ccccc12)n1c(=O)c(-c2ccco2)nc2ccccc21 (configuration not stated)	1.7	-0.7	2.0	0.5	-2.7	1.4
COc1ccc(CN2CCN(C(=O)CC(C)C)CC2)c2ccccc12	-3.7	41.8*	1.2	-6.1	-5.9	2.5
Cn1cnc(S(=O)(=O)N2CCCCC2c2cc(C(=O)Nc3cccc4c3CCCC4)no2)c1 (configuration not stated)	0.0	1.1	3.7	-2.4	-8.5	-4.9
OC(c1ccc(F)cc1)c1nc(-c2cccc(F)c2)cs1 (configuration not stated)	0.5	-1.2	1.7	1.4	9.9	0.3
CCOC(=O)CN1C(=O)CSc2ccccc21	0.8	-4.5	0.4	5.2	32.9*	8.2
Cc1c(N=C/C=C/c2ccccc2)c(=O)n(-c2ccccc2)n1C	-7.0	-23.3	0.3	26.8	53.5*	-17.4
O=C(NNC(=O)c1cc2cc3ccccc3nc2s1)c1cccc(Cl)c1	-2.2	13.4	1.2	5.4	2.6	29.8*
CCCC(=O)N1CCC1(C)C(=O)Nc1ccc2c(c1)CCN2C(C)=O (configuration not stated)	0.3	0.8	0.5	0.0	-1.4	2.6
COc1ccc(CNC(=O)CNC(C)c2ccc(F)cc2)cc1 (configuration not stated)	-2.0	-2.3	1.6	-0.1	53.2*	-18.2
CCCCc1nnc(NC(=O)c2oc3ccc(OC)cc3c2C)s1	-2.9	19.3*	0.4	-16.1	-15.3	14.8
CC(=O)Nc1ccc(S(=O)(=O)N2CCCC2C(=O)Nc2ccc(F)cc2)cc1 (configuration not stated)	-1.4	4.1	0.8	-4.4	3.6	6.8
COc1ccc(-n2ccnc2SCC(=O)c2c(N)n(C3CC3)c(=O)[nH]c2=O)cc1	1.6	1.0	1.4	9.5	-1.1	-4.2
SMILES	CHRM5 agonist	M5 PAM	CHRM4 agonist	CHRM5 antagonist	CHRM4 antagonist	M4 PAM
O=C(CC1CCCCC1)NCc1ccccn1	2.2	-1.5	0.1	6.7	0.2	3.5
CC(=O)CSc1ncnc2sc3c(c12)CCC(C)C3 (configuration not stated)	-7.9	11.4	-1.0	-8.2	-13.9	22.7*
O=C(Nc1ccc(F)c(Cl)c1)c1ccc2c(c1)OCO2	-7.3	6.1	2.4	-13.8	-5.4	-0.6
Cc1ccc(C(O)c2ncc(-c3ccc(Cl)cc3)[nH]2)cc1F (configuration not stated)	0.7	-4.0	3.4	3.1	-0.9	-1.6
CCOC(=O)N1CCN(C(=O)CNC(=O)Cn2cnc3ccccc3c2=O)CC1	-3.5	8.2	0.1	2.9	14.4	21.4*
CCOC(=O)/C(CCC[N+](C)(CC)CC)=N\O	-7.7	-18.1	0.9	60.3*	26.1	-16.1
O=C(c1cc2c(c(-c3cccc(-c4ccc(F)cc4)c3)n1)[C@H](CCO)N(C(=O)c1ccc3c(c1)OCO3)C2)N1CCOCC1	2.0	-3.0	6.6	-0.3	-2.3	5.8
CCc1nc2ccc(C(=O)N(C)Cc3ccccc3)cn2c1N(C)Cc1ccc(OC)cc1	-2.7	-13.2	5.4	6.6	-5.3	-5.4
Fc1ccc2nc(C3CCCCN3Cc3nc(CC4CC4)no3)[nH]c2c1 (configuration not stated)	3.5	26.9*	5.8	9.0	-6.7	9.4
COC(=O)[C@]12CCCCC=C1N(CCC1=CCCCC1)C(=O)[C@H](CC(=O)N1CCCCC1)C2	0.6	-6.3	14.0	7.2	-8.6	-5.2
CCCNC(=O)N1C2=NC(C(=O)OC)=C(C(=O)OC)[C@@H]3N(Cc4ccccc4)c4ccccc4[C@]23C[C@H]1CO	6.8	20.1*	0.2	-8.6	7.2	10.3
O=C(C=Cc1ccccn1)c1ccccc1O	5.6	9.9	2.0	6.8	0.8	1.1
Cc1occc1C(=O)N=Nc1c(O)n(C)c2ccccc12	-2.3	1.9	2.3	-7.9	12.9	28.8*
CC(=O)NS(=O)(=O)c1ccc(NC(=O)C2c3ccccc3Oc3ccccc32)cc1	-9.0	22.4*	0.8	-9.9	-10.8	16.9
CNc1ccc(C2(O)C(=O)c3ccccc3C2=O)cc1	0.0	-2.3	0.4	5.8	4.9	-1.8
CCN(CC)c1ccc(/C=C/C(=O)C2C(=O)C=C(C)OC2=O)cc1 (configuration not stated)	183.8*	-27.7	49.2*	42.1*	21.2	-21.0
COc1ccccc1Cc1c(-c2cccc(Br)c2)nc2c(C)cc(Br)cn12	-6.1	-2.5	-1.5	17.2	-5.9	-0.6
OC(C#CCCN1CCCCC1)(c1ccccc1)C1CCCCC1 (configuration not stated)	-20.3	-32.1	2.9	97.8*	96.7*	-59.0
CSc1nc2ccccc2n1Cc1c(Cl)cccc1Cl	-12.4	20.9*	0.6	9.9	-1.6	-12.2
C[C@H]1COc2cccc(N3CCC[C@@H]3CO)c2S(=O)(=O)N1	-1.0	-3.4	1.9	9.3	-12.1	10.2
